This is a sample that favours compounds with a hit; in the whole collection about 4.4% have one here.
TbMetRS inhib: T. brucei MetRS inhibitors, primary screen, biochemical, luminescence; methionyl-tRNA synthetase (Trypanosoma brucei brucei); purified T. brucei MetRS, ATP depletion, Kinase-Glo luminescence; inhibition, % at 11.9 µM; 360,000 compounds, 0.4% hits;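 active means inhibition above a per-plate cutoff of the control wells' mean inhibition plus 3 SD, cut at about 5.5% in these data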
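Material: T. brucei methionyl-tRNA synthetase, purified; reagent: substrates ATP, L-methionine and bulk Escherichia coli tRNA; dosing: 11.9 µM single point; timing: 15 min plus 2 h at 25 °C; detection: luminescence of leftover ATP; evaluation: % inhibition; control set: DMSO-only wells as low control; replicates: singlicate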
MsrA inh: bovine MsrA enzyme inhibitors, primary screen, biochemical, absorbance, HTS; Methionine sulfoxide reductase A (Bos taurus); purified bovine MsrA, absorbance read-out; inhibition, % at 15.5 µM; 360,000 compounds, 0.75% hits; in the data active means inhibition above about 4.5%
bovine MsrA act: bovine MsrA enzyme activators, primary screen, biochemical, absorbance, HTS; Methionine sulfoxide reductase A (Bos taurus); purified bovine MsrA, absorbance read-out; activation, % at 10.6 µM; 360,000 compounds, 0.3% hits; AID 602163, 2012; in the data active means activation above about 7.5%
m5-HT2A agonist: mouse Htr2a agonists via beta-arrestin recruitment, primary screen, cell-based, luminescence. CHO-K1 mHTR2A beta-arrestin complementation; percent of 30 µM serotonin response. 360,000 compounds, 0.66% hits. activation, % at 7.6 µM;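 active means activation above a run cutoff, the mean activation of all tested compounds plus 3 SD, cut at about 14% in these data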
AHR act: AHR activators, primary screen, cell-based, luminescence, luciferase reporter, human. Aryl hydrocarbon receptor (Homo sapiens), P35869. AHR-responsive luciferase reporter cells. activation, % at 5 µM. 320,000 compounds, 2.5% hits; in the data active means activation above about 47%
Target sequence (P35869 whole entry, looked up): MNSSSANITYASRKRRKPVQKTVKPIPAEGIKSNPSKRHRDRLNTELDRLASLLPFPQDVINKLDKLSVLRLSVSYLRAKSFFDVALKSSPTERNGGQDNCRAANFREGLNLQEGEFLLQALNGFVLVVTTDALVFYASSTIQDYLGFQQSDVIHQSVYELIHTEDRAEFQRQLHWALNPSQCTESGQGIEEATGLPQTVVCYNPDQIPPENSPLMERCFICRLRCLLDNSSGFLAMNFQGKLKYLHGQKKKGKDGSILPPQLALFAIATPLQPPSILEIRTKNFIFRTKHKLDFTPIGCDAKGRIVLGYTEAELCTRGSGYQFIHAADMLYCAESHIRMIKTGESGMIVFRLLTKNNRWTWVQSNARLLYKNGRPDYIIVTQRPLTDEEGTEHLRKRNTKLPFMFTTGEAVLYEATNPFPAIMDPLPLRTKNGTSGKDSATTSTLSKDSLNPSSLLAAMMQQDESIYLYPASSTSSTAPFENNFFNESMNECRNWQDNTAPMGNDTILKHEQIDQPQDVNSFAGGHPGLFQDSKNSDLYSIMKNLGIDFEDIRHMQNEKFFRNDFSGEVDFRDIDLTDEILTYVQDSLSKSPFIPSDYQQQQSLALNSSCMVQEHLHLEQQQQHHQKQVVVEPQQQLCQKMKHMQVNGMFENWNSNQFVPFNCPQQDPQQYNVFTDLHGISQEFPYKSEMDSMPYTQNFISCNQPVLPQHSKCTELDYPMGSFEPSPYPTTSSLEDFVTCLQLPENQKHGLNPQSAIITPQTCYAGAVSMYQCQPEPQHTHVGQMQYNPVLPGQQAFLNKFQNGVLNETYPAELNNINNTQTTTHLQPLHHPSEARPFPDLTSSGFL
AI-2 QS mod: Vibrio harveyi AI-2 quorum sensing modulators, primary screen, JMH597 strain, luminescence/OD600 ratio; Vibrio harveyi JMH597 AI-2 luminescence/OD600 ratio, 9 h; stronger effect = lower value; strain lacks LuxN and CqsS sensors; 0 = neutral-control median; activity change, % at 7.5 µM; 300,000 compounds, 0.4% hits; in the data active means activity change below about -75%, passing the limit was not always enough;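 further: luminescence divided by OD600 gain over 9 h not by final OD600 alone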
AHR act confirm: AHR activators, confirmation, cell-based, luminescence, luciferase reporter, human; activation, % at 9 µM; AID 2845, 2010; human cells, AHR-responsive luciferase reporter; 2,300 compounds, 87% hits; shares compounds with AHR act; in the data active means activation above about 49%;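 further: HepG2 hepatoma cells carrying a DRE-driven firefly luciferase reporter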
PXR counter: human PXR activators, counter-screen for AHR activator project, cell-based, luciferase luminescence. shares compounds with AHR act. cell-based PXR reporter. activation, % at 11.6 µM. 2,300 compounds, 88% hits; in the data active means activation above about 11%;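 further: human hepatoma DPX-2 cells expressing full-length human PXR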
Of the large screens only hits and unclear results are named; the others gave an inactive call (follow-up assays come after a bar, where shown).

NC(=O)c1c(NC(=O)c2cccnc2Cl)sc2c1CCCC2	AHR act 103.2 | AHR act confirm inactive | PXR counter inactive
CCC1(C)CC(C#N)(C#N)C(=O)NC1=O (stereo not drawn)	none (no result: AHR act, AI-2 QS mod)
COc1ccc(CN2CCNC(=O)C2CC(=O)NCC2CCOCC2)c(F)c1 (stereo not drawn)	none
NC(=O)c1cc2ccccc2o/c1=N\NC(=O)c1ccncc1	AHR act 127 | AHR act confirm 137 | PXR counter 15
O=S(=O)(c1ccccc1)N1CCCc2nc(-c3ccc(Br)cc3)ccc21	none (no result: TbMetRS inhib, bovine MsrA act, m5-HT2A agonist, AHR act, AI-2 QS mod)
COc1ccc(Br)cc1C(=O)Nc1ccccc1-c1ccccc1	AHR act 81.5 | AHR act confirm 76.2 | PXR counter 12.7
Cc1cc(C)n(-c2ccc(C)c(Cl)c2)n1	none
Cc1ccc(C2=Nc3ccccc3N=C(C(Cl)Cl)C2)cc1	none
COc1ccc(Oc2nnnn2-c2ccccc2)cc1	none
Nc1ccc(C(=O)N/N=C/c2ccc(N3CCOCC3)s2)cc1	none (no result: AI-2 QS mod)
Fc1cccc(NC(=S)Nc2cccc3ccccc23)c1	AHR act 82 | AHR act confirm 62 | PXR counter 100
O=C(Nc1cccc(C(=O)Nc2ccc(Br)cc2)c1)c1ccccc1	AHR act 89 | AHR act confirm inactive | PXR counter 22
O=C(CNC(=O)c1ccccc1F)OCc1nc2ccccc2s1	none
CC1CCCC(C)N1/N=C/C=C/c1ccccc1[N+](=O)[O-] (stereo not drawn)	AHR act 84 | AHR act confirm 109 | PXR counter 67
CC(C)(C)c1cc(OC(=O)c2ccncc2)ccc1O	none (no result: AI-2 QS mod)
COC(=O)C1=C(C(=O)OC)C2CCCC1C1N=NN(c3ccccc3)C21 (stereo not drawn)	none (no result: TbMetRS inhib, bovine MsrA act, m5-HT2A agonist, AHR act, AI-2 QS mod)
O=C(c1cccc(F)c1)N1CCCc2ccccc21	none
COc1ccccc1-n1cc(-c2ccc(C)cc2)[nH]c1=S	AHR act 109.0 | AHR act confirm 87.3 | PXR counter 97.0
Cn1c(SCC(=O)N/N=C/C=C\c2ccccc2[N+](=O)[O-])nc2ccccc21	AHR act 108 | AHR act confirm 55 | PXR counter 81
COc1ccc(-c2csc(-c3cccs3)n2)c(OC)c1	AHR act 80.4 | AHR act confirm 118.9 | PXR counter 38.6
O=C(C[n+]1cc(Br)cc2ccccc21)c1ccccc1	AHR act 93 | AHR act confirm 96 | PXR counter 103
Cc1[nH]nc2c1C(c1cccc(C(F)(F)F)c1)NC2=O (stereo not drawn)	none (no result: TbMetRS inhib, bovine MsrA act, m5-HT2A agonist, AHR act, AI-2 QS mod)
O=c1c2ccccc2oc2nc(-c3ccco3)n(-c3ccccc3)c(=O)c12	AHR act 95 | AHR act confirm 148 | PXR counter 33
O=c1c2ccccc2nc2c3ccccc3c(NCc3ccccn3)nn12	AHR act 119 | AHR act confirm 113 | PXR counter 128
COc1ccc2sc(-c3ccc(SC)cc3)c(C#CC(C)(C)O)c2c1	none (no result: AI-2 QS mod)
c1cncc(CNc2cccc(-c3nc4ccccc4[nH]3)c2)c1	AHR act 167.0 | AHR act confirm 112.3 | PXR counter 137.3
CC(=O)/C(=N/Nc1ccc(Br)cc1)Sc1cccc2cccnc12	AHR act 125.0 | AHR act confirm 115.8 | PXR counter 179.9
COc1ccccc1NC(=O)c1ccc2c(c1)OCO2	AHR act 129.1 (no result: AI-2 QS mod) | AHR act confirm 104.6 | PXR counter 28.0
O=C1C=C(Nc2ccccc2)c2ccccc2C1=O	none (no result: AHR act)
Cc1nc(NN)nc(NCc2ccccc2)n1	none (no result: AI-2 QS mod)
Nc1ccccc1C#Cc1ccc2[nH]ccc2c1	AHR act 94 | AHR act confirm 120 | PXR counter 24
Cc1nn(C(C)C(=O)NC2CCCCC2)c(=O)c2nn(-c3ccccc3)c(C)c12 (stereo not drawn)	none
CCCn1c(=N)n(CC(=O)c2cccs2)c2ccccc21	none
COc1cc2c(cc1NC(=O)C(C)NCc1ccccc1)oc1ccccc12 (stereo not drawn)	AHR act 117.2 | AHR act confirm 132.8 | PXR counter 89.7
CC(=O)Nc1cc(-c2nn3c(C)nnc3s2)ccc1C	AHR act 99 | AHR act confirm 89 | PXR counter 11
Cc1cc(C)c(C2=NOC3c4ccccc4OCC23)c(C)c1 (stereo not drawn)	none (no result: TbMetRS inhib, bovine MsrA act, m5-HT2A agonist, AHR act, AI-2 QS mod)
Cc1ccccc1-n1c(SCc2cc(=O)n3ccccc3n2)nc2[nH]ncc2c1=O	none
Cc1cc(Nc2ccc(Cl)cc2)n2nnnc2n1	AHR act 143.3 | AHR act confirm 90.6 | PXR counter 13.8
COc1cccc(-n2cc(-c3ccc(F)cc3)[nH]c2=S)c1	AHR act 108.5 | AHR act confirm inactive | PXR counter 51.9
N#C/C(=C\c1ccc(Sc2ccccc2)o1)c1nc2ccccc2[nH]1	AHR act 145 | AHR act confirm 122 | PXR counter 151
CC1CCN(c2ccc(NC(=S)NC(=O)c3ccc(-c4cccc([N+](=O)[O-])c4)o3)cc2)CC1	AHR act 82.1 | AHR act confirm inactive | PXR counter 14.7
CCCCCCCCN1C(=O)[C@@H](CC(=O)NCc2cccs2)C[C@@]2(C(=O)OC)C1=C[C@H](C1CCCC1)O[C@@H]2C	none (no result: TbMetRS inhib, bovine MsrA act, m5-HT2A agonist, AHR act, AI-2 QS mod)
COc1cc(C#Cc2c(-c3cncn3C)n(C)c3ccc(-c4ccc5cc[nH]c5c4)cc23)cc(OC)c1	AHR act 106 (no result: AI-2 QS mod) | AHR act confirm 82 | PXR counter 23
CCC1(c2ccc(Cl)cc2)NC(=S)N(c2ccccc2)N1 (stereo not drawn)	AHR act 80 | AHR act confirm 82 | PXR counter 12
COc1ccccc1NC(=O)c1ccc2c(c1)nnn2C	AHR act 94.9 | AHR act confirm 74.2
C=CCn1c(=O)c(C(=O)NC2CC2)c(O)c2cc(OC)c(OC)cc21	AHR act 102 | AHR act confirm inactive | PXR counter 30
Cc1[nH]n(-c2ccccc2)c(=O)c1N=Nc1cccc([N+](=O)[O-])c1	none (no result: AI-2 QS mod)
Cc1cc(C)n(-c2ccc(NC(=O)C3CCCCN3C(=O)c3sccc3C)cc2)n1 (stereo not drawn)	none
COc1cc(-c2nc(-c3ccccc3)c(-c3cccs3)[nH]2)cc(OC)c1O	none

Compound activity deposited in PubChem by several laboratories.
